JMJD2C inh: human JMJD2C demethylase inhibition; Q9H3R0; GST-JMJD2C(1-420) H3K9me3 demethylation, DELFIA europium; inhibition, % at 2.35 µM; 330,000 tested, 0.069% active;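 active = more than half of a compound's replicate wells show inhibition beyond 50%, single wells judged on their own value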;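 also: signal counts dimethyl H3K9 product captured on neutravidin plate; 0% = median of DMSO wells and 100% = 0.3 times that DMSO median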
Target sequence (Q9H3R0 1-420 limits assumed): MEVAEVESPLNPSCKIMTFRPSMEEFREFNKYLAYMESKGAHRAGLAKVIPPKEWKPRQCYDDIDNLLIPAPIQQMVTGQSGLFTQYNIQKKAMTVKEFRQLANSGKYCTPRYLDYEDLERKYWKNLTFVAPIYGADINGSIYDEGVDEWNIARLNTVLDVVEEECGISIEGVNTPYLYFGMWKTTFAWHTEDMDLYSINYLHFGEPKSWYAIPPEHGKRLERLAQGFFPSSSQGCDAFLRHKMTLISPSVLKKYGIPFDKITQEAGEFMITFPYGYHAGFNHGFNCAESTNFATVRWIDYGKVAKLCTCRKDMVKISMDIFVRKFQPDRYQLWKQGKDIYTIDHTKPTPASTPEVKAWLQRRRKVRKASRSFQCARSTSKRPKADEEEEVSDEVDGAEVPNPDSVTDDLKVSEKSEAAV
PP5 primary: inhibitors of human protein phosphatase 5 (PP5); inhibition, % at 6.7 µM; 320,000 tested, 0.18% active; purified PP5c, OMFP substrate fluorescence; P53041;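 active = inhibition above the campaign's mean inhibition across all tested compounds plus 3 SD, cut at about 9.5% in these data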;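 also: 0% = DMSO only and 100% = 100 µM cantharidin control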
T cruzi repl: T. cruzi replication inhibition | inhibition, % (test concentration not listed) | AID 1885 | T. cruzi beta-gal in NIH3T3, luminescence, 90 h | 300,000 tested, 1.4% active;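 active = mean inhibition across valid replicates above about 55%, limit read from the data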;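 also: signal also drops with host cell toxicity which is not excluded here; 0% = plate median of DMSO wells and 100% = zero luminescence signal; higher percent means less beta-gal luminescence so fewer parasites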
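assay system = mouse NIH/3T3 fibroblasts infected with β-gal-expressing T. cruzi Tulahuen C4 | input = 5,000 NIH/3T3 host cells per well | buffer or medium = DMEM plus 2% FBS | timing = 3 h host attachment, then at least 90 h co-culture | measured by = GalScreen luminescence, 60 min | evaluation = luminescence reflecting intracellular parasite burden, expressed as percent inhibition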
p-CIP stab down: compounds decreasing mouse p/CIP protein stability; F442A p/CIP-EGFP cells, EGFP fluorescence, 16 h; Q05BA5; 290,000 tested, 0.01% active; decrease of EGFP signal, % at 10 µM; AID 1984;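 active = EGFP signal decrease of at least 30% at 10 µM or well 3 SD below plate mean, unless failing retest; inactive = the rest, including hits failing retest or dose response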
Cardio protect: myocardial damage modulation in H9c2 cells; H9c2 cardiomyocytes, H2O2 injury protection, ATPLite, 2 h; protection from H2O2 cell death, % at 20 µM; 360,000 tested, 0.63% active; AID 588492;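 active = compounds giving at least 50% protection of heart cells from peroxide-induced death in the single-dose screen, raw or plate-pattern-corrected value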;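 also: 0% = DMSO wells with peroxide and 100% = DMSO wells without peroxide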
CTSL1 counter: counter-screen for PFM18AAP inhibitors: inhibitors of F. hepatica cathepsin L1. recombinant F. hepatica cathepsin L1, Z-Leu-Arg-MCA fluorescence. inhibition, % at 5.96 µM. 300,000 tested, 0.49% active;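 active = inhibition above the mean of all tested compounds plus 3 SD, set per screening campaign, cut at about 17% in these data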;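 also: 0% = plate median of test compound wells and 100% = 1 µM Z-Phe-Ala-diazomethylketone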
* hit, by the source's call; / = no result shown. An excerpt weighted towards active compounds, which were near 2.4% of everything screened.

SMILES | JMJD2C inh | PP5 primary | T cruzi repl | p-CIP stab down | Cardio protect | CTSL1 counter
CN(CCc1ccccc1)C(C(=O)Nc1ccc2c(c1)OCCO2)C1CC1 (stereo not drawn) | / | / | / | / | 6 | /
Cc1ccc(-c2cc(NC(=O)CCl)n(-c3ccccc3)n2)cc1 | 8 | 2 | 4 | -12 | -10 | 75*
CCc1sc(C(=O)NCCCN2CCCC2=O)cc1Br | -8 | 1 | -8 | -17 | 0 | 1
Cc1cc(C(=O)O)ccc1-n1c(C)cc(C=C2C(=O)c3ccccc3C2=O)c1C | 9 | 5 | 3 | 8 | 7 | 19*
CCOC(=O)COc1ccc2c3c(c(=O)oc2c1)CCCC3 | 8 | -1 | 4 | -3 | 55* | -6
COc1ccc(N2CCN(C(=O)C(NC(=O)c3c(F)cccc3F)C(C)C)CC2)cc1 (stereo not drawn) | 6 | 5 | 1 | -13 | 1 | 26*
CCOC(=O)c1c(NC(=O)CN(CC)CC)sc2c1CCN(C(=O)OCC)C2 | -15 | 4 | 31 | 9 | -6 | 0
O=C(Nc1ccc2c(c1)OCO2)c1cc(C2CCCN(C(=O)C3CCCCC3)C2)on1 (stereo not drawn) | / | / | / | / | 6 | /
Cc1cccc(NCc2ccc(O)c3ncccc23)c1C | -7 | -2 | 15 | -22 | 43 | -2
COc1cc(CN2CCN(CCCc3ccccc3)C(CCO)C2)cc(OC)c1O (stereo not drawn) | 5 | 1 | -9 | 3 | -7 | 4
COc1ccc(CCNc2nc(-c3cccnc3)nc3ccccc23)cc1OC | -33 | 1 | 27 | -14 | 51* | 8
C=CCNC(=S)N/N=C/c1ccc(-c2ccc(OC)cc2)o1 | 14 | 4 | 91* | -6 | 7 | 5
CC(=O)N(C1=C(N)C(=O)c2ccccc2C1=O)c1ccccc1 | 2 | 2 | -8 | 0 | -9 | 30*
CC(C)(C)C1CCC(=NNC(=O)c2cc3c(s2)CCCC3)CC1 (stereo not drawn) | -9 | 3 | -3 | -2 | 8 | 3
FC(F)c1nc2nc(Cl)c(Cl)nc2[nH]1 | / | / | / | / | 1 | /
CCN1C(=O)C(=O)c2cc(C)ccc21 | 7 | / | / | / | 4 | /
CN1CCN(C(=O)c2cc([N+](=O)[O-])cc([N+](=O)[O-])c2)CC1 | 36 | 1 | 15 | -3 | -2 | -2
CCC1CN(S(=O)(=O)c2ccc3c(c2)NC(=O)CC(=O)N3)c2cc(Cl)ccc2O1 (stereo not drawn) | 9 | 2 | -16 | 2 | 66* | 4
CN(C)CCCN(C(=O)c1ccco1)c1nc2ccc(F)cc2s1 | 3 | -1 | 48 | -8 | 25 | 2
Cc1ccc(S(=O)(=O)NC(C(=O)N2CCN(S(=O)(=O)c3cccc(F)c3)CC2)C(C)C)cc1 (stereo not drawn) | / | / | / | / | 2 | /
O=C(CCl)N1CCCC1c1ccc2c(c1)OCCO2 (stereo not drawn) | 4 | -1 | -27 | -3 | 1 | 75*
CN1CCN(NC(=O)c2cc([N+](=O)[O-])cc([N+](=O)[O-])c2)CC1 | -3 | 3 | 70* | -2 | 2 | 5
COc1cc2[nH]c(C(=O)Nc3ccc(F)cc3)cc2c(OC)c1OC | 8 | 4 | 2 | -5 | 0 | 8
Cc1ccc(C(=O)N/C(=C\c2ccc(-c3ccc(Cl)cc3)o2)C(=O)NCCCN(C)C)cc1 | -12 | 0 | 56* | -4 | -10 | 7
O=C(CNC(=O)c1ccccc1F)OC(C(=O)Nc1cc(C(F)(F)F)ccc1Cl)c1ccccc1 (stereo not drawn) | 6 | 4 | -2 | 6 | -9 | 25*
SMILES | JMJD2C inh | PP5 primary | T cruzi repl | p-CIP stab down | Cardio protect | CTSL1 counter
COc1ccccc1C(=O)N/C(=C\c1ccccc1)C(=O)NCc1ccco1 | 5 | -3 | 8 | -22 | 0 | 17*
NC(=O)COc1ccc2oc(=O)cc(-c3cc4ccccc4o3)c2c1 | 4 | 1 | -20 | -2 | 71* | -1
O=C(NCc1ccc2c(c1)OCO2)c1ccc(CS(=O)Cc2cccc(Cl)c2)o1 (stereo not drawn) | 0 | 2 | -5 | 7 | 2 | -6
Cc1ccccc1OCCCCCn1ccnc1 | 3 | -2 | 67* | -13 | -8 | 1
O=C(NCCN1CCCCC1)Nc1ccc(F)cc1F | 148 | -1 | -21 | -4 | -2 | 3
COC(=O)c1c(NC(=O)CN2C(=O)NC3(CCC(C(C)(C)C)CC3)C2=O)sc2c1CCCCC2 (stereo not drawn) | -1 | 2 | 58* | 2 | -7 | -3
OCCN1CCN(CCOc2cccc(Cl)c2)CC1 | 1 | 1 | 66* | -6 | -2 | -1
Cc1ccc(-n2cc(CN3CCC(CO)(Cc4cccc(C(F)(F)F)c4)CC3)cn2)cc1 | 5 | 3 | 61* | -7 | -10 | 0
CCN(CC)CCSc1nc2ccccc2c(=S)n1-c1ccccc1 | 36 | -1 | 64* | 2 | / | 1
CCC(=O)NC(c1ccc(OC)cc1)c1c(O)ccc2ccccc12 (stereo not drawn) | 3 | 3 | -72 | 34* | 0 | 1
CCCOc1ccc(N2C(=O)CC(SC(=N)N3N=C(c4ccccc4)CC3c3ccccc3)C2=O)cc1 (stereo not drawn) | -8 | -1 | 68* | 14 | -6 | 4
COc1ccc(CCNC(=O)c2ccncc2)cc1OC | 2 | -2 | -4 | 19 | -4 | -3
O=C(NCC1CCCCC1)c1cccc([N+](=O)[O-])c1 | 0 | 5 | 50 | 5 | -5 | -2
Clc1ccc(SCCOCCN2CCOCC2)cc1 | -3 | 2 | 57* | -1 | 4 | -4
CCC(=O)c1ccc(OCC(=O)OCC(=O)NCC2CCCO2)cc1 (stereo not drawn) | 8 | 0 | -1 | -10 | 6 | -5
Cc1cccc(/C=N/Nc2cc(N3CCOCC3)nc(N3CCOCC3)n2)c1 | 5 | 6 | 69* | -19 | -2 | 3
CCOC(=O)c1c(-c2ccc(-c3ccccc3)cc2)csc1NC(=O)C1C2CCC(O2)C1C(=O)O (stereo not drawn) | 57 | 11* | -21 | 5 | -1 | 2
CCOc1cc(C)c(Cl)cc1S(=O)(=O)n1ccnc1 | 6 | 1 | 72* | -7 | 0 | -1
NC(N)=N/N=C/c1ccc(OCc2ccccc2Cl)cc1 | -4 | 4 | 69* | 11 | -26 | -2
Cc1ccc(OCc2cc(C(=O)N(C)Cc3cnn(-c4ccccc4C)c3)no2)cn1 | 15 | 0 | 0 | -23 | -11 | -2
OCCN=Cc1c(O)[nH]c2ccccc12 | 6 | 0 | -8 | 0 | 14 | 1
O=C(NC1CCCCC1)C(c1cccs1)N(C(=O)Cc1c[nH]c2ccccc12)c1ccc(F)cc1 (stereo not drawn) | 0 | 3 | 57* | -13 | -3 | 0
COc1ccccc1-c1cnc(C(O)c2ccc(Cl)c(Cl)c2)[nH]1 (stereo not drawn) | / | / | / | / | -7 | /
